In ChEMBL document CHEMBL4665726, “Development of a selective HDAC inhibitor aimed at reactivating the HIV latent reservoir” (Bioorg Med Chem Lett, 2020):

Tests used:
[1] = biological target: Histone deacetylase 3 (Homo sapiens, UniProt O15379); experiment: Inhibition of HDAC3 (unknown origin)
[2] = biological target: T1, Class 1 histone deacetylase (Homo sapiens, UniProt Q13547+O15379+Q92769+Q9BY41); experiment: Inhibition of Class 1 HDAC in VSV-G-pseudotyped HIV infected human 2C4 cell Jurkat model assessed as reactivation of HIV latency in presence of 5% NHS by fluorescent reporter gene assay
Procedure, shortened: (§1)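 Latently infected Jurkat 2C4 cells (HIV latency model) were tested for reactivation of silenced provirus in parallel at two normal human serum levels: 0.1% and 5%. The paired runs gauge the potency shift from plasma protein binding.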

[3] = biological target: Histone deacetylase 2 (Homo sapiens, UniProt Q92769); experiment: Inhibition of HDAC2 (unknown origin)
Sequence of Histone deacetylase 2 (Q92769 whole entry): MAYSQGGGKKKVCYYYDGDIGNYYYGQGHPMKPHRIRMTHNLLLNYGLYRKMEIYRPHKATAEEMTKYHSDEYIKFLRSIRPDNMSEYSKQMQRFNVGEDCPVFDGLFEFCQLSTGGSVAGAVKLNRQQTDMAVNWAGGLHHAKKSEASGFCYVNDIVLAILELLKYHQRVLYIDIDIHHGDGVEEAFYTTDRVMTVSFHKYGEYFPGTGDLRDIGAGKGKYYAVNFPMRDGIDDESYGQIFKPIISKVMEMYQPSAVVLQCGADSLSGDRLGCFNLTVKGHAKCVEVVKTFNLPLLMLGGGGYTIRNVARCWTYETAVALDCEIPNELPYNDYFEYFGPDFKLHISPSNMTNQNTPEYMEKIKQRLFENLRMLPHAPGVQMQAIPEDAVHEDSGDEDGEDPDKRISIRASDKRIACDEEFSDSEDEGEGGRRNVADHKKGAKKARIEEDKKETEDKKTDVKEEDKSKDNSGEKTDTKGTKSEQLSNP

[4] = biological target: T2, Histone deacetylase 8 (Homo sapiens, UniProt Q9BY41); experiment: Inhibition of HDAC8 (unknown origin)
T2 sequence (Q9BY41 whole entry): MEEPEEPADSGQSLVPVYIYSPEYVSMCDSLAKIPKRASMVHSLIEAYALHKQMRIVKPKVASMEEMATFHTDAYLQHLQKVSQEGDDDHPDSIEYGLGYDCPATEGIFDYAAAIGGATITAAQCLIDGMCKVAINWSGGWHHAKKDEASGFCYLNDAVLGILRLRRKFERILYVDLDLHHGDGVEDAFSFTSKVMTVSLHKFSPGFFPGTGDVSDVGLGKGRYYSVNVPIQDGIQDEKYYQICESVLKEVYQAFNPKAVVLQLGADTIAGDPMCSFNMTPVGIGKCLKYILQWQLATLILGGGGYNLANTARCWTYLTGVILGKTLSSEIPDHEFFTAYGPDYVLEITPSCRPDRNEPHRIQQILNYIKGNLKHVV

[5] = biological target: T1, Class 1 histone deacetylase; experiment: Inhibition of Class 1 HDAC in VSV-G-pseudotyped HIV infected human 2C4 cell Jurkat model assessed as reactivation of HIV latency in presence of 0.1% NHS by fluorescent reporter gene assay; procedure, shortened: as §1
[6] = biological target: T3, Protein deacetylase HDAC6 (Homo sapiens, UniProt Q9UBN7); experiment: Inhibition of HDAC6 (unknown origin)
T3 sequence (Q9UBN7 whole entry): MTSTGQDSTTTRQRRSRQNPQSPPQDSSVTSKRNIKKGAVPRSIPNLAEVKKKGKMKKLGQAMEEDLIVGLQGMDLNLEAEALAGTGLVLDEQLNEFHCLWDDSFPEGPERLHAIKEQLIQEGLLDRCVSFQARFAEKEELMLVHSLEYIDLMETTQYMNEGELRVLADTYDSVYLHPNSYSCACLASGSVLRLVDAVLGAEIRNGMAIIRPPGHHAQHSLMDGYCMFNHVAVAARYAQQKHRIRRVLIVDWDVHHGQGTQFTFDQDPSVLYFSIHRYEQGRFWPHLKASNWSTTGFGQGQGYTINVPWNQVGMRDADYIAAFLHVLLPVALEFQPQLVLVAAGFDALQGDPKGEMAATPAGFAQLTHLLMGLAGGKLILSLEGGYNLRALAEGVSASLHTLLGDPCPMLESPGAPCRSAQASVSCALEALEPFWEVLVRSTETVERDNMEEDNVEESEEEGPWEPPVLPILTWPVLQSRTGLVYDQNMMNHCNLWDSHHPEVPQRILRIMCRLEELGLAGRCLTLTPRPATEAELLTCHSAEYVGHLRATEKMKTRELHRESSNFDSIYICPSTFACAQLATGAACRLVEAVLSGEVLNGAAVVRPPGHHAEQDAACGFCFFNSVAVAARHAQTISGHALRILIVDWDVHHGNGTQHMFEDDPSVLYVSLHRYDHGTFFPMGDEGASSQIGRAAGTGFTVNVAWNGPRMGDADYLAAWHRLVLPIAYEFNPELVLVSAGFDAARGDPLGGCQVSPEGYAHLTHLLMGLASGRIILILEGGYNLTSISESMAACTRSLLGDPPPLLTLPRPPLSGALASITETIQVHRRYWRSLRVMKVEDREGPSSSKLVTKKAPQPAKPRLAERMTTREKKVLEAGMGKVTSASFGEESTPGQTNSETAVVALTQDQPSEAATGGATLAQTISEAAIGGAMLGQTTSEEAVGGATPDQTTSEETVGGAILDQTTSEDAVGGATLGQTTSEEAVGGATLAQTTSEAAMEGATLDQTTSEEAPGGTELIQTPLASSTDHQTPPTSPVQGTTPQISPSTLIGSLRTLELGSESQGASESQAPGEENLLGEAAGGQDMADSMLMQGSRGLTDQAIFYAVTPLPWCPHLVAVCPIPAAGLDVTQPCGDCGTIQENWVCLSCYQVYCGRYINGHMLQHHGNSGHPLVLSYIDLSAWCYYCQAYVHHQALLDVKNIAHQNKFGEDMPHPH

[7] = biological target: Histone deacetylase 1 (Homo sapiens, UniProt Q13547); experiment: Inhibition of HDAC1 (unknown origin)
Sequence of Histone deacetylase 1 (Q13547 whole entry): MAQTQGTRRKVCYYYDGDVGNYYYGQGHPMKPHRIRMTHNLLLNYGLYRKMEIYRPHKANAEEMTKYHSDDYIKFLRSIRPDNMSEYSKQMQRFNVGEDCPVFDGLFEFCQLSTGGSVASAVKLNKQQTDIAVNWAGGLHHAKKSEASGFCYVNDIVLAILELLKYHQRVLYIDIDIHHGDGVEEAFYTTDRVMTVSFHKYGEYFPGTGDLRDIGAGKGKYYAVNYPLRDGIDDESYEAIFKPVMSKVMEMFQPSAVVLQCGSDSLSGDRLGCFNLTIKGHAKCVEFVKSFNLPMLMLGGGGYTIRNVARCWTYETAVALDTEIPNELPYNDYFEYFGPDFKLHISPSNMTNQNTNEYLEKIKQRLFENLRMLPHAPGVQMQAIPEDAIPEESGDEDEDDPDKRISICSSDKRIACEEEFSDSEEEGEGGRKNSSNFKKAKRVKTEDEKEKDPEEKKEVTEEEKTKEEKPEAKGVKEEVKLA

Sequence of Histone deacetylase 3 (O15379 whole entry): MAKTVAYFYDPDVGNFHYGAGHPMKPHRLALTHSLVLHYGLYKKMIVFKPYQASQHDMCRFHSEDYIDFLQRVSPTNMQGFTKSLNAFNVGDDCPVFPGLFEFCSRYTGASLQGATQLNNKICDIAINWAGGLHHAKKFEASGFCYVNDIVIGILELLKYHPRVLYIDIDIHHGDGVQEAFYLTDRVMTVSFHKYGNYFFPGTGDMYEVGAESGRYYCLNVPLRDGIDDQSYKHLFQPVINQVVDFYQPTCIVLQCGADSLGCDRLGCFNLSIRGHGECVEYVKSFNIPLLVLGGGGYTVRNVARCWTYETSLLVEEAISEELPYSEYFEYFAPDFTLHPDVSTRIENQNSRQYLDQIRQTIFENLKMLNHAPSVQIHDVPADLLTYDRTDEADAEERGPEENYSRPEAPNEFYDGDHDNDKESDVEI

| Structure (SMILES) | IC50 [1] [nM] | EC50 [2] [nM] | IC50 [3] [nM] | IC50 [4] [nM] | EC50 [5] [nM] | IC50 [6] [nM] | IC50 [7] [nM] |
| --- | --- | --- | --- | --- | --- | --- | --- |
| CCC(=O)CCCCC[C@H](NC(=O)[C@H]1CC12CCN(C)CC2)c1[nH]c(-c2cc3ccccc3nc2OC)nc1C#N | 101 | 1351 | 177 | > 45000 | 548 | 8970 | 97.9 |
| CCC(=O)CCCCC[C@H](NC(=O)[C@H]1CC12CCN(C)CC2)c1[nH]c(-c2ccc3nn(C)cc3c2)nc1C#N | 0.3 | 322 | 2.1 | 12400 | 247 | 9040 | 0.4 |
| CCC(=O)CCCCC[C@H](NC(=O)C1CCOCC1)c1[nH]c(-c2ccc(F)cc2)nc1C(N)=O | 3.4 | 1504 | 73.8 | 7570 | 1834 | 27900 | 12.3 |
| CCC(=O)CCCCCC(NC(=O)c1cncs1)c1[nH]c(-c2ccccc2)nc1C(=O)NC (configuration not stated) | 4.7 | 1804 | 91.4 | 7470 | 570 | 29200 | 27.6 |
| CCC(=O)CCCCC[C@H](NC(=O)[C@H]1CC12CCN(CC)CC2)c1[nH]c(-c2ccc(F)cc2)nc1C(N)=O | 0.7 | 165 | 5 | 6360 | 193 | 17500 | 0.4 |
| CCC(=O)CCCCC[C@H](NC(=O)CN(C)C)c1[nH]c(-c2ccc(F)cc2)nc1C#N | 26.8 | 3532 | 219 | 29500 | 1605 | 43300 | 47.9 |
| CCC(=O)CCCCC[C@H](NC(=O)[C@H]1CC12CCN(CC)CC2)c1[nH]c(-c2ccc(F)cc2)nc1C#N | 1.8 | 259 | 11.7 | 9370 | 161 | 23600 | 2.8 |
| CCC(=O)CCCCC[C@H](NC(=O)[C@H]1CC12CCN(C)CC2)c1[nH]c(-c2ccc(F)cc2)nc1C(N)=O | 0.9 | 276 | 6.3 | 6800 | 166 | 17600 | 0.6 |
| CCC(=O)CCCCC[C@H](NC(=O)c1ccon1)c1[nH]c(-c2ccc(F)cc2)nc1C#N | 12.1 | 2726 | 164 | 16200 | 558 | > 45000 | 35.6 |
| CCC(=O)CCCCC[C@H](NC(=O)[C@H]1CC12CCN(C)CC2)c1[nH]c(-c2cccnc2OC)nc1C#N | 34.8 | 1669 | 229 | 38100 | 2112 | 17100 | 58.9 |
| CCC(=O)CCCCC[C@H](NC(=O)[C@H]1CC12CCN(C)CC2)c1[nH]c(-c2ccc(-c3cccnc3)cc2)nc1C#N | 0.3 | 55 | 1.7 | 12600 | 77 | 9470 | 0.2 |
| CCC(=O)CCCCC[C@H](NC(=O)[C@H]1CC12CCN(C)CC2)c1[nH]c(-c2ccc(C(F)(F)F)cc2)nc1C#N | 1.9 | 175 | 15.6 | 19200 | 107 | 8250 | 3.7 |
| CCC(=O)CCCCC[C@H](NC(=O)[C@H]1CC12CCN(C)CC2)c1[nH]c(-c2ccc3nc(C)ccc3c2)nc1C#N | 0.2 | 97 | 1.5 | 9830 | 105 | 6300 | 0.3 |
| CCC(=O)CCCCCC(NC(=O)c1cncs1)c1[nH]c(-c2ccccc2)nc1C(N)=O (configuration not stated) | – | 537 | 26.7 | 4700 | 154 | 16400 | 7.2 |
